High-throughput results: PubChem, several laboratories
Compounds with a hit are over-represented: about 5.7% of the library has one in this group of screens.
Calb FLC – affects C. albicans growth with fluconazole. C. albicans CaCi-2 (fluconazole-resistant clinical isolate) + fluconazole, Alamar Blue growth, 48 h. growth inhibition, % (test concentration not listed). 300,000 compounds, 0.57% hits;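 active = growth inhibition above about 58% in most replicates, limit read from the data, passing the limit was not always enough; inconclusive = exactly half the replicates above a set limit; inactive = most replicates below a set limit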;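 note: all wells also contain fluconazole at 8 µg/ml as a sub-toxic cotreatment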
CSC inhib – blocks cancer stem cells. 300,000 compounds, 1.1% hits. cancer stem cell-like cells viability, luminescence. inhibition, % at 7.5 µM; in the data active = inhibition above about 75%; inconclusive = no clear call, values can overlap the other calls; tested in HMLE shEcad cells
SKKanGAS inh – inhibitors of SKKanGAS S. pyogenes growth in kanamycin (SK-promoter or general growth effect). inhibition, % at 7.5 µM. BacTiter-Glo, 6 h. 300,000 compounds, 1.3% hits;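 active = mean replicate score, as percent of positive control median, at least 50; inconclusive = mean below 50 but one replicate at or above 50; inactive = mean and every replicate below 50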;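 note: strain carries kanamycin resistance gene driven by streptokinase promoter and grows in 40 µg/ml kanamycin; loss of luminescence reflects streptokinase promoter inhibition or plain growth inhibition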
Mdm2 MdmX PPI – human Mdm2/MdmX binding inhibition; O15151+Q00987; SaOS-2 split-luciferase Mdm2/MdmX complementation, luminescence; inhibition, % at 8 µM; 330,000 compounds, 3% hits; AID 485346;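 active = inhibition of at least 50% at 8 µM in the primary screen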
T cruzi inh – T. cruzi replication inhibition | T. cruzi beta-gal in NIH3T3, luminescence, 90 h | 300,000 compounds, 1.4% hits | AID 1885 | inhibition, % (test concentration not listed);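 active = mean inhibition across valid replicates above about 55%, limit read from the data; inconclusive = mean below that limit but half or more replicates reach it; inactive = mean below it, under half of replicates reach it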;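 note: signal also drops with host cell toxicity which is not excluded here; higher percent means less beta-gal luminescence so fewer parasites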
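System: NIH/3T3 fibroblasts plus reporter T. cruzi. Medium: DMEM plus 2% FBS. Probe or stimulus: 5000 reporter trypomastigotes per well. Compound: single 50 nL compound addition per well in DMSO. Incubation: co-culture of at least 90 h after 3 h attachment. Detection: GalScreen β-gal luminescence, detergent lysis, 60 min. Evaluation: parasite load inhibition, %.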
Beta apoptosis – blocks beta cell apoptosis; INS-1E cytokine-induced death, ATP luminescence, 48 h; percent of positive-control rescue, neutral wells zero; protection from apoptosis, % (concentration not given with the values); 300,000 compounds, 0.8% hits;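 active = Every replicate reaches about 75%, or at least half do and their mean reaches it too, limit read from the data; inconclusive = At least half of replicates reach the limit but their mean does not; inactive = Under half of replicates reach the limit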;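 note: higher means more ATP so stronger rescue from cytokine killing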
Mdm2 MdmX conf – confirmation of human Mdm2/MdmX interaction inhibitors | shares compounds with Mdm2 MdmX PPI | inhibition, % at 8 µM | Mdm2-MdmX binding, luminescent assay | 10,000 compounds, 55% hits; in the data active = inhibition above about 40%
Full FLuc ctr – counter-screen for Mdm2/MdmX inhibitors: full-length luciferase; 6,200 compounds, 77% hits; AID 504607; inhibition, % at 8 µM; shares compounds with Mdm2 MdmX PPI; SaOS-2 full-length luciferase counterscreen, luminescence;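 active = mean inhibition at 8 µM reaching about 37%, which flags the compound as non-specific, limit read from the data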;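 note: p53-null SaOS-2 cells with luciferase driven by a doxycycline-inducible promoter; compound on cells about two nights before reading with doxycycline added after day one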
A number is an active result; n = inactive; u = inconclusive; x = not tested or not shown.

SMILES	Calb FLC	CSC inhib	SKKanGAS inh	Mdm2 MdmX PPI	T cruzi inh	Beta apoptosis	Mdm2 MdmX conf	others
COc1cc(C(CN)CC(=O)O)ccc1O (configuration not stated)	n	n	n	n	n	n	x
COc1ccc(C2=CC(c3ccc(OC)c(OC)c3)c3c(c4ccccc4oc3=O)O2)cc1OC (configuration not stated)	n	n	n	54.8	n	n	65.2	Full FLuc ctr=66.1
NCCc1ccc(OCc2ccccc2)c(OCc2ccccc2)c1	x	106	x	92	x	n	n
Cc1ccc(-n2nc(C)c(C3C(C#N)=C(N)Oc4c3c(=O)oc3ccccc43)c2Cl)cc1 (configuration not stated)	n	x	119	x	n	x	x
O=c1[nH]c(O)c(N=Nc2ccc3c(c2)OCCO3)c(=O)[nH]1	n	n	n	57.9	n	n	67.5	Full FLuc ctr=78.0
CN1c2ccc([N+](=O)[O-])cc2CC2(C(=O)NC(=O)N(c3ccccc3)C2=O)C1c1ccccc1 (configuration not stated)	n	n	n	n	72	n	x
C[C@]12CC[C@H]3[C@@H](CC[C@]4(O)C[C@@H](O)CC[C@]34C=O)[C@@]1(O)CC[C@@H]2C1=CC(=O)OC1	x	101.2	x	69.5	x	n	69.1	Full FLuc ctr=n
CC(C)NC(C)Cc1ccc(I)cc1 (configuration not stated)	x	n	x	n	x	n	x
CN1c2ccc([N+](=O)[O-])cc2CC2(C(=O)NC(=O)NC2=O)C1c1ccccc1 (configuration not stated)	n	n	n	n	n	n	x
Cn1c(=O)c2c(ncn2CCCl)n(C)c1=O	n	n	n	n	n	n	x
COc1ccc(CNCCc2c(C)[nH]c3ccc(OC(F)(F)F)cc23)c(OC)c1	n	n	n	87.0	58.7	87.9	52.7	Full FLuc ctr=52.3
CCOCCCNC(=O)C1c2cc(OC)c(OC)cc2C(=O)N2CCCCC12 (configuration not stated)	n	n	n	n	n	n	x
Cc1ccc(NP(=O)(Nc2ccc(C)cc2)Oc2ccccc2)cc1	n	n	n	n	n	n	x
CC/C=C/CC(=O)N[C@@H](c1ccccc1)[C@@H](O)C(=O)O[C@H]1C[C@@]2(O)[C@@H](OC(=O)c3ccccc3)C3[C@](C)(C(=O)[C@H](OC(C)=O)C(=C1C)C2(C)C)[C@@H](O)C[C@H]1OC[C@@]31OC(C)=O (some centres not stated)	n	n	n	69.2	n	x	67.2	Full FLuc ctr=47.6
Cc1c2ccncc2c(C)c2c1[nH]c1ccccc12	x	109	86	98	n	119	92	Full FLuc ctr=n
O=c1c2ccccc2nc(/C=C/c2ccc(O)c(O)c2)n1-c1ccccc1	n	n	n	n	n	n	x
CN1[C@@H]2CC[C@H]1CC(OC1c3ccccc3CCc3ccccc31)C2 (some centres not stated)	x	n	x	71	x	x	n	Full FLuc ctr=70
CCCCCc1nc2c(c(=O)c3ccccc3n2C)c(=O)n1C1CCCCCC1	n	149	94	69	n	111	n
Fc1cccc(C2NCc3ccccc3-n3cccc32)c1 (configuration not stated)	n	n	n	n	n	n	x
COC(=O)C1=C(c2ccc(Cl)c(C(F)(F)F)c2)C[C@@H]2CC[C@H]1N2C(=O)N1CCC(O)(c2ccc(Cl)cc2)CC1	x	x	x	88.1	x	n	n
C=CCn1c(O)c(C(CC)=Nc2ccc3c(c2)CCC3)c(=O)[nH]c1=O	n	n	n	n	n	n	x
O=c1[nH]c(=S)[nH]c(O)c1N=Nc1ccc2c(c1)OCCO2	n	n	n	n	n	n	x
CC(C)(C)c1cc(C=C(C#N)C#N)cc(C(C)(C)C)c1O	x	80.6	x	96.1	x	117.1	94.4	Full FLuc ctr=n
CCC(C)C(=O)N[C@@H](c1ccccc1)[C@@H](O)C(=O)O[C@H]1C[C@@]2(O)[C@@H](OC(=O)c3ccccc3)C3[C@](C)(C(=O)[C@H](OC(C)=O)C(=C1C)C2(C)C)[C@@H](O)C[C@H]1OC[C@@]31OC(C)=O (some centres not stated)	n	n	n	62.4	57.0	n	66.1	Full FLuc ctr=39.2
CCOc1ccccc1N=C1SCCCN1C	n	n	n	n	n	n	x
N[C@@H](Cc1ccc(N(CCCl)CCCl)cc1)C(=O)O	x	n	x	68.1	x	n	n	Full FLuc ctr=36.4
FC(F)(F)c1ccc2c(c1)N(CCCN1CCN(CCCl)CC1)c1ccccc1S2	n	n	n	61	n	n	n
